Values after ≈ are worked out from the molar mass of the structure shown. Active and inactive are the calls of the source. The calls are words filed in the database; no cut-off is given here.
Tests used:
[1] = target: T1, Lysophosphatidic acid receptor 1 (Homo sapiens, UniProt Q92633); test: Antagonist activity at human LPA1 receptor expressed in CHO cells assessed as reduction in LPA-induced intracellular Ca2+ concentration pretreated with compound followed by LPA addition by fluorescence assay; assay type: functional, cell-based
In short: (§1)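 IC50s came from nonlinear regression of 5-point concentration–response curves, reported with 95% confidence intervals.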

[2] = target: T2, Lysophosphatidic acid receptor 3 (Homo sapiens, UniProt Q9UBY5); test: Inhibition of LPA3 (unknown origin); in short: as §1
T2 sequence (Q9UBY5 whole entry): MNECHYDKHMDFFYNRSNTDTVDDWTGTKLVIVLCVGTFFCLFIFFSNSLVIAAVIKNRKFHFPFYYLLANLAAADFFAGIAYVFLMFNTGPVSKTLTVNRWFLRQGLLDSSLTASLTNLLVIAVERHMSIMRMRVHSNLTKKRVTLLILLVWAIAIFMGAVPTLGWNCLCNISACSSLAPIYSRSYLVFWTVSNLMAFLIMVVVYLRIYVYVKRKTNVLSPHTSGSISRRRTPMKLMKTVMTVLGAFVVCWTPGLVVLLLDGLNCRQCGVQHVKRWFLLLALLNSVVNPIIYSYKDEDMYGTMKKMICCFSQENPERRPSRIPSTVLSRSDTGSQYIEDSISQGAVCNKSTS

[3] = Half life in human liver microsomes at 0.5 mg/ml; assay type: ADME
In short: (§2)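 Liver microsomes were used at 0.5 mg/mL with NADPH. Half-life is reported in min.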

[4] = Half life in rat liver microsomes at 0.5 mg/ml; assay type: ADME; in short: as §2
[5] = Apparent permeability in human Caco2 cells; assay type: ADME, cell-based; details: Caco-2
[6] = Solubility of the compound in buffer at pH 6.8; assay type: physicochemical
Rattus norvegicus [7] = test: Inhibition of LPA-induced increase of intraurethral pressure in anesthetized rat at 10 mg/kg, id administered at 0 mins followed by LPA challenge at 0, 5, 15, 30 and 60 mins; assay type: functional; details: Urethra
In short: (§3)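 Anesthetized rats received compound in 0.5% methylcellulose intraduodenally at 0 min. LPA (300 μg/kg) was given i.v. before dosing and at 5, 15, 30 and 60 min. The read-out is the maximal inhibition rate of the LPA-evoked intraurethral pressure rise.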

[8] = target: Lysophosphatidic acid receptor 2 (Homo sapiens, UniProt Q9HBW0); test: Inhibition of LPA2 (unknown origin); in short: as §1
Rattus norvegicus [9] = test: In vivo antagonist activity at LPA1 receptor in conscious rat assessed as decrease in intraurethral pressure at 30 mg/kg, po; assay type: functional, organism-based
In short: (§4)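 Conscious rats were dosed orally at 0 min with no LPA stimulation. Intraurethral pressure and mean blood pressure were recorded continuously for 60 min and averaged over 10-min intervals. Comparison was against vehicle.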

Rattus norvegicus [10] = test: Inhibition of LPA-induced increase of intraurethral pressure in rat at 10 mg/kg, po administered 60 mins prior to LPA addition; assay type: functional, organism-based; details: Urethra
In short: (§5)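 Conscious rats were dosed orally. After 60 min, LPA (300 μg/kg) was injected i.v. and intraurethral pressure was recorded under short-term anesthesia. ID50 was taken from the dose–response.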

[11] = Half life in rat at 3 mg/kg, iv; assay type: ADME, organism-based; details: in vivo
Rattus norvegicus [12] = test: Inhibition of LPA-induced increase of intraurethral pressure in po dosed rat administered 60 mins prior to LPA addition; assay type: functional; details: Urethra; in short: as §5
Rattus norvegicus [13] = test: Inhibition of LPA-induced increase of intraurethral pressure in rat at 30 mg/kg, po administered 60 mins prior to LPA addition; assay type: functional, organism-based; details: Urethra; in short: as §5
Rattus norvegicus [14] = test: Reduction in intraurethral pressure in conscious rat at 1 mg/kg, po measured after 60 mins; assay type: functional, organism-based; details: 30 mg/kg, in the assay text read “30 mg/kg” for “1 mg/kg”; in short: as §4
[15] = Total clearance in rat at 3 mg/kg, iv; assay type: ADME, organism-based; details: in vivo
Rattus norvegicus [16] = test: Toxicity in conscious rat assessed as reduction in mean blood pressure at 30 mg/kg, po; assay type: organism-based; details: in vivo; in short: as §4
Rattus norvegicus [17] = test: Inhibition of LPA-induced increase of intraurethral pressure in anesthetized rat at 3 mg/kg, id administered at 0 mins followed by LPA challenge at 0, 5, 15, 30 and 60 mins; assay type: functional; details: Urethra; in short: as §3
[18] = target: T1, Lysophosphatidic acid receptor 1; test: Antagonist activity at human LPA1 receptor expressed in CHO cells assessed as reduction in LPA-induced intracellular Ca2+ concentration at 1 uM pretreated with compound followed by LPA addition by fluorescence assay; assay type: functional, cell-based
Rattus norvegicus [19] = test: Toxicity in conscious rat assessed as reduction in mean blood pressure at 1 mg/kg, po measured after 60 mins; assay type: organism-based; details: in vivo, 1 h; in short: as §4

Sequence of Lysophosphatidic acid receptor 2 (Q9HBW0 whole entry): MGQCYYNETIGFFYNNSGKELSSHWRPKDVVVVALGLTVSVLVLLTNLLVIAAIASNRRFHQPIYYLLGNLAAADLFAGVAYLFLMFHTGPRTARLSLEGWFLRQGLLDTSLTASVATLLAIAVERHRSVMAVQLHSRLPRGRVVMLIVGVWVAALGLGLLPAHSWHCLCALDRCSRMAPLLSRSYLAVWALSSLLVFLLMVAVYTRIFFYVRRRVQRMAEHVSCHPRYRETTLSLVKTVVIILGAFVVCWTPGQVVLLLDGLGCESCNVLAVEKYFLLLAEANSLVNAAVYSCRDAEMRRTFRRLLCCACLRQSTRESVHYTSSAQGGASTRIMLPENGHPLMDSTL
T1 sequence (Q92633 whole entry): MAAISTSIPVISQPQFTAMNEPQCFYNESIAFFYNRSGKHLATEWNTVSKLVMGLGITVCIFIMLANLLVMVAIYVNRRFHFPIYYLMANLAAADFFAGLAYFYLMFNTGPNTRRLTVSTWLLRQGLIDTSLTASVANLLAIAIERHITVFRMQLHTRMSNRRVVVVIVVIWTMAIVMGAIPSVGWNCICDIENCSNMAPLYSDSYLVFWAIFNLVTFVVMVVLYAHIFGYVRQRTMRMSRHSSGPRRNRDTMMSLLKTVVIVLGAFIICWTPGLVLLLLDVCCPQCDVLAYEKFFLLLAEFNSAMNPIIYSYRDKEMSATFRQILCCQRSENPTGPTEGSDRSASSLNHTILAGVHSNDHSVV

For `COc1cc(C(=O)N(CCCCc2ccccc2)Cc2ccc(OCC(=O)O)cc2)cc(OC)c1C`, the IC50 [1] was 6.6 µM.
For `COc1cc(C(=O)N(CCCc2cccc(F)c2)Cc2ccc(CC(=O)O)cc2)cc(OC)c1C`, the IC50 [1] was 0.19 µM.
For `COc1cc(C(=O)N(CCCc2ccccc2)Cc2ccc(OCC(=O)O)cc2)cc(OC)c1C`, the IC50 [2] was greater than 10 µM, the half-life [3] was 22 min and the half-life [4] was 24 min. For the same compound, the Papp [5] was 3.2 ×10⁻⁶ cm/s, the solubility [6] was 84 µM (≈ 40.1 µg/mL) and the inhibition in vivo at 10 mg/kg (Rattus norvegicus [7]) was 44%. The IC50 [8] was 23 µM and the IC50 [1] was 0.1 µM.
In the case of `COc1cccc(C(=O)N(CCCc2ccccc2)Cc2ccc(-c3ccccc3C(=O)O)cc2)c1`, the IC50 [1] is reported as 1.3 µM.
For `COc1cc(C(=O)N(CCCc2ccccc2)Cc2ccc(Oc3ccccc3C(=O)O)cc2)cc(OC)c1OC`, the IC50 [1] was 0.13 µM.
For `COc1cc(C(=O)N(CCCc2ccccc2)Cc2ccc(-c3ccccc3C(=O)O)cc2)cc(OC)c1OC`, the IC50 [1] was 0.39 µM.
Compound `COc1cc(C(=O)N(CCCc2ccccc2)Cc2ccc(Oc3cc(Cl)ccc3C(=O)O)cc2)cc(OC)c1C` has an IC50 [1] of 0.0059 µM.
`COc1cc(OC)cc(C(=O)N(CCCc2ccccc2)Cc2ccc(-c3ccccc3CC(=O)O)cc2)c1` showed an IC50 [1] of 0.21 µM.
With `COc1cc(C(=O)N(CCCc2ccccc2)Cc2ccc(Oc3ccc(C)cc3C(=O)O)cc2)cc(OC)c1C` the IC50 [1] was 0.042 µM.
`Cc1cccc(C(=O)N(CCCc2ccccc2)Cc2ccc(-c3ccccc3C(=O)O)cc2)c1` gave an IC50 [1] of 1.7 µM.
In the case of `COc1cc(C(=O)N(CCc2ccccc2)Cc2ccc(OCC(=O)O)cc2)cc(OC)c1C`, the IC50 [1] is reported as greater than 10 µM.
Compound `Cc1cc(C)cc(C(=O)N(CCCc2ccccc2)Cc2ccc(-c3ccccc3C(=O)O)cc2)c1` has an IC50 [1] of 0.26 µM.
With `COc1cc(OC)cc(C(=O)N(CCCc2ccccc2)Cc2ccc(Oc3ccccc3C(=O)O)cc2)c1` the IC50 [1] was 0.089 µM.
With `COc1cc(C(=O)N(CCCc2ccccc2)Cc2ccc(CC(=O)O)cc2)cc(OC)c1C` the IC50 [2] was greater than 10 µM, the inhibition (Rattus norvegicus [9]) was “Active” and the half-life [3] was 28 min. It also gave a half-life [4] of 29 min, a Papp [5] of 15.9 ×10⁻⁶ cm/s and a solubility [6] of 73 µM (≈ 33.7 µg/mL). For the same compound, the inhibition in vivo at 10 mg/kg (Rattus norvegicus [7]) was 88%, the inhibition (Rattus norvegicus [10]) was “Active” and the half-life [11] was 18 min. The IC50 [8] was 8.6 µM, the inhibition (Rattus norvegicus [12]) was “Dose-dependent effect” and the ED50 (Rattus norvegicus [12]; read-out: ID50 (the source's name)) was 11.6 mg/kg. For the same compound, the inhibition (Rattus norvegicus [13]) was “Active”, the Activity (Rattus norvegicus [14]) was “Active” and the IC50 [1] was 0.16 µM. The clearance [15] was 15.9 mL/min/kg, the Activity (Rattus norvegicus [16]) was “Non-Toxic” and the inhibition in vivo at 3 mg/kg (Rattus norvegicus [17]) was 62%.
For `COc1cc(C(=O)N(CCCc2ccccc2)Cc2ccc(Oc3ccccc3C(=O)O)cc2)cc(OC)c1C`, the IC50 [1] was 0.071 µM.
`COc1ccc(C(=O)N(CCCc2ccccc2)Cc2ccc(-c3ccccc3C(=O)O)cc2)cc1OC` gave an IC50 [1] of 3.7 µM.
With `COc1cc(C(=O)N(CCCc2ccccc2F)Cc2ccc(CC(=O)O)cc2)cc(OC)c1C` the IC50 [1] was 0.22 µM.
With `COc1cc(C(=O)N(CCCc2ccccc2)Cc2ccc(Oc3ccc(Cl)cc3C(=O)O)cc2)cc(OC)c1C` the IC50 [2] was greater than 10 µM, the half-life [3] was less than 15 min and the half-life [4] was less than 15 min. For the same compound, the solubility [6] was 69 µM (≈ 39.6 µg/mL), the inhibition in vivo at 10 mg/kg (Rattus norvegicus [7]) was 53% and the IC50 [8] was 0.79 µM. It also gave an IC50 [1] of 0.0035 µM.
In the case of `COc1cc(OC)cc(C(=O)N(CCCc2ccccc2)Cc2ccc(Oc3ccc(C(=O)O)cc3)cc2)c1`, the inhibition [18] is reported as 44%.
Work on `COc1cc(C(=O)N(CCCc2ccccc2)Cc2ccc(Oc3cccc(C)c3C(=O)O)cc2)cc(OC)c1C` yielded an IC50 [1] of 0.1 µM.
With `COc1ccc(C(=O)N(CCCc2ccccc2)Cc2ccc(-c3ccccc3C(=O)O)cc2)cc1` the IC50 [1] was 4.4 µM.
`COc1cc(C(=O)N(C/C=C/c2ccccc2)Cc2ccc(CC(=O)O)cc2)cc(OC)c1C` showed an IC50 [1] greater than 1 µM.
For `CCOc1ccccc1OCCN[C@H](C)Cc1ccc(OC)c(S(N)(=O)=O)c1` [TAMSULOSIN], the Activity (Rattus norvegicus [19]) was “Toxic” and the Activity (Rattus norvegicus [14]) was “Active”.
`O=C(O)c1ccccc1-c1ccc(CN(CCCc2ccccc2)C(=O)c2ccccc2)cc1` gave an IC50 [1] of 12.1 µM.
For `COc1cc(C(=O)N(CCCOc2cccc(C(=O)O)c2)CCCc2ccccc2)cc(OC)c1C`, the IC50 [1] was 0.68 µM.
`COc1cc(C(=O)N(CCCc2ccccc2)Cc2ccc(Oc3cc(C)ccc3C(=O)O)cc2)cc(OC)c1C` gave an IC50 [1] of 0.015 µM.
Compound `COc1cc(OC)cc(C(=O)N(CCCc2ccccc2)Cc2ccc(-c3ccccc3C(=O)O)cc2)c1` has an IC50 [1] of 0.26 µM.
In the case of `O=C(O)c1ccccc1-c1ccc(CN(CCCc2ccccc2)C(=O)c2cccc(F)c2)cc1`, the IC50 [1] is reported as 5.5 µM.
With `COc1cc(C(=O)N(CCCc2ccccc2)Cc2ccc(C(=O)O)cc2)cc(OC)c1C` the IC50 [1] was greater than 1 µM.
Compound `COc1cc(C(=O)N(CCCc2ccc(F)cc2)Cc2ccc(CC(=O)O)cc2)cc(OC)c1C` has an IC50 [1] greater than 1 µM.
Compound `COc1cc(OC)cc(C(=O)N(CCCc2ccccc2)Cc2ccc(-c3ccccc3CCC(=O)O)cc2)c1` has an IC50 [1] of 0.23 µM.
`COc1ccccc1C(=O)N(CCCc1ccccc1)Cc1ccc(-c2ccccc2C(=O)O)cc1` gave an IC50 [1] of 3.3 µM.
With `COc1cc(OC)cc(C(=O)N(CCCc2ccccc2)Cc2ccc(Oc3cccc(C(=O)O)c3)cc2)c1` the IC50 [1] was 0.14 µM.
For `COc1cc(C(=O)N(CCCc2ccccc2)Cc2ccc(Oc3c(C)cccc3C(=O)O)cc2)cc(OC)c1C`, the IC50 [1] was 0.14 µM.

Source: ChEMBL document CHEMBL3856289, “Discovery of ONO-7300243 from a Novel Class of Lysophosphatidic Acid Receptor 1 Antagonists: From Hit to Lead” (ACS Med Chem Lett, 2016)
